Assay results reported in paper PMC7051832 (ACS chemical biology, 2019).

Columns and labels:
[1] = biological target: E. coli dihydrofolate reductase (ecDHFR) (Escherichia coli, UniProt P0ABQ4); assay: NMR 15N-HSQC titration of model fragments binding to ecDHFR
Outline: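 15N-ecDHFR at 100 μM, in bulk buffer (20 mM Tris pH 8.5, 100 mM NaCl, 10 mM DTT, 0.02% azide) or in reverse micelles (52.5 mM 10MAG, 18 mM LDAO, 4.5 mM DTAB, hexanol, pentane; W0 15; 5 mM in water core). Titrated with fragment. 15N-HSQC at 25 °C, 1024 × 64 complex points, 32 scans. Chemical shift perturbations fitted for Kd; error from fitting.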

interleukin-1β (IL-1β) = interleukin-1β (IL-1β) (Homo sapiens, UniProt P01584); assay: Reverse micelle; format: binding; conditions: RM encapsulated IL-1β
interleukin-1β (IL-1β), sequence (P01584 117-269): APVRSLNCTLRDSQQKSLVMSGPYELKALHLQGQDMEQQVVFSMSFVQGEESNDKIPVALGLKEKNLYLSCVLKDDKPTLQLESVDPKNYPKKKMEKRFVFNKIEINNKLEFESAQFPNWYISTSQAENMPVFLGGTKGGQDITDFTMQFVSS

E. coli dihydrofolate reductase (ecDHFR), sequence (P0ABQ4 whole entry, the tested form may be a part): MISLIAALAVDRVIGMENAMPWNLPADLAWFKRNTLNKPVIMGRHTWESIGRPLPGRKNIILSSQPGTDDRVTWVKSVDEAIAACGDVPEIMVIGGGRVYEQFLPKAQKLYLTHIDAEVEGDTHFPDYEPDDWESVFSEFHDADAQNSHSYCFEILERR

Row | Structure (SMILES) | Kd ([1]; binding to ecDHFR, natural cofactor, NMR titration) | degree of saturation of the protein ([1]; same absolute amounts of protein and ligand, both bulk and RM samples) | binding sites on the protein surface (interleukin-1β (IL-1β))
1 | NC(=O)c1ccc[n+]([C@@H]2O[C@H](COP(=O)([O-])OP(=O)(O)OC[C@H]3O[C@@H](n4cnc5c(N)ncnc54)[C@H](OP(=O)(O)O)[C@@H]3O)[C@@H](O)[C@H]2O)c1 [NADP^+] | 9 ± 2 µM | saturated the enzyme in both bulk and RM samples | –
2 | OCc1ccc2nccn2c1 [imidazo[1,2-a]pyridine-6-ylmethanol] | – | – | bound to multiple sites on the protein surface
